The source made the active and inactive calls. The calls are words filed in the database; no cut-off is given here.
Assays:
[1] = system: Rattus norvegicus; assay: Hypoglycemic activity in 48-hrs fasted rat assessed as decrease in blood glucose level at 300 mg/kg, po measured up to 4 hrs after drug administration; assay type: functional, organism-based; set-up: dose 300 mg/kg
Method in brief: (§1)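 Male rats of about 200 g were fasted 48 h. A zero-time tail-vein blood sample was taken on the morning of the test, then compound was given ip as a suspension in 0.9% saline or orally as a suspension in 0.5% tragacanth. Vehicle-only rats served as controls. Tail-vein blood was sampled at 1, 2 and 4 h for glucose.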

[2] = system: Rattus norvegicus; assay: Hypoglycemic activity in 48-hrs fasted rat assessed as decrease in blood glucose level at 300 mg/kg, ip measured up to 4 hrs after drug administration; assay type: functional, organism-based; set-up: dose 300 mg/kg; method in brief: as §1
[3] = system: Rattus norvegicus; assay: Hypoglycemic activity in 48-hrs fasted rat assessed as decrease in blood glucose level at 200 mg/kg, po after 1 hr; assay type: functional; method in brief: as §1
[4] = system: Rattus norvegicus; assay: Hypoglycemic activity in 48-hrs fasted rat assessed as decrease in blood glucose level at 200 mg/kg, po after 2 hrs; assay type: functional; method in brief: as §1
[5] = system: Rattus norvegicus; assay: Hypoglycemic activity in 48-hrs fasted rat assessed as decrease in blood glucose level at 200 mg/kg, po after 4 hrs; assay type: functional; method in brief: as §1
[6] = system: Rattus norvegicus; assay: Hypoglycemic activity in 48-hrs fasted rat assessed as decrease in blood glucose level at 200 mg/kg, ip after 1 hr; assay type: functional; settings: route intraperitoneal; method in brief: as §1
[7] = system: Rattus norvegicus; assay: Hypoglycemic activity in 48-hrs fasted rat assessed as decrease in blood glucose level at 200 mg/kg, ip after 2 hrs; assay type: functional; settings: route intraperitoneal; method in brief: as §1
[8] = system: Rattus norvegicus; assay: Toxicity in 48-hrs fasted rat assessed as mortality at 200 mg/kg, ip after 4 hrs; assay type: organism-based; set-up: dose 200 mg/kg, route intraperitoneal; settings: in vivo
Method in brief: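 Male rats, about 200 g, fasted 48 h before dosing. Given ip as a suspension in 0.9% saline; vehicle-only group run as controls. Tail-vein blood taken at time zero and at 1, 2 and 4 h after dosing.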

SMILES | Activity [1] | Activity [2] | further results
CS(=O)(=O)c1cccnc1C(=O)O | inactive | inactive | –
CCCCNC(=O)NS(=O)(=O)c1ccc(C)cc1 [TOLBUTAMIDE] | – | – | inhibition in vivo at 200 mg/kg [3]: 28%; inhibition in vivo at 200 mg/kg [4]: 47%; inhibition in vivo at 200 mg/kg [5]: 48%
O=C(O)c1ncc(S)cc1S | inactive | inactive | –
O=C(O)c1ncc2ccccc2c1S | inactive | inactive | –
O=C(O)c1nc2ccccc2cc1S | inactive | inactive | –
O=C(O)c1ccc(S)c(C(=O)O)n1 | inactive | inactive | –
O=C(O)c1nccnc1S | inactive | inactive | –
O=C(O)c1nc(C(=O)O)c(S)cc1S | inactive | inactive | –
O=C(O)c1[nH]c2ccccc2c1S | – | – | inhibition in vivo at 200 mg/kg [6]: 45%; inhibition in vivo at 200 mg/kg [7]: 51%; Activity [8]: Toxic
C[S+]([O-])c1cccnc1C(=O)O (centres undefined) | inactive | inactive | –
CCOC(=O)c1ncsc1S | inactive | inactive | –

Reference: ChEMBL document CHEMBL3243938, “Mercapto heterocyclic carboxylic acids, analogues of 3-mercaptopicolinic acid” (J Med Chem, 1977)
